Measured values taken from ChEMBL document CHEMBL3994584, “Identification of novel fluorescent probes preventing PrPSc replication in prion diseases” (Eur J Med Chem, 2017).
Active and inactive are the calls of the source. The rule behind the calls is not given here.

Legend:
[1] = Cytotoxicity against mouse ScN2a cells assessed as cell viability at 0.1 uM after 5 days by MTT assay relative to control; format: cell-based; settings: read-out: Activity
How it was run: (§1)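 ScN2a cells were seeded in MEM at 2.5×10^4 cells/mL and allowed to settle for 2 h. Compounds (DMSO stock, diluted in EtOH then medium) were added at 0.1, 1 and 10 μM for 5 days at 37 °C under 5% CO2. MTT (5 mg/mL) was applied for 3 h and solubilized with DMSO/2-propanol. Plates were read at 570/690 nm. Viability is given as % of untreated control, mean ± SD of three independent experiments.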

[2] = Cytotoxicity against mouse ScN2a cells assessed as cell viability at 1 uM after 5 days by MTT assay relative to control; format: cell-based; settings: read-out: Activity; how it was run: as §1
[3] = Cytotoxicity against mouse ScN2a cells assessed as cell viability at 10 uM after 5 days by MTT assay relative to control; format: cell-based; settings: read-out: Activity; how it was run: as §1
Mus musculus [4] = species on record: Mus musculus; experiment: Antiprion activity against mouse prion protein RML infected mouse ScN2a cells assessed as proteinase K-resistant PrPSc level at 0.1 uM incubated for 5 days followed by proteinase K digestion by Western blot method relative to control
How it was run: (§2)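 RML-infected ScN2a cells were treated with 0.1, 1 and 10 μM for 5 days, with DMSO ≤0.1% final. Lysates (500 μg protein) were digested with 10 μg PK for 1 h at 37 °C, stopped with 2 mM PMSF and ultracentrifuged. Pellets were run on SDS-PAGE and immunoblotted with anti-PrP Fab W226, with ECL detection. Densitometry gave PK-resistant PrPSc over total PrP, with untreated set to 100%. Three independent experiments.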

Mus musculus [5] = species on record: Mus musculus; experiment: Antiprion activity against mouse prion protein RML infected mouse ScN2a cells assessed as proteinase K-resistant PrPSc level at 1 uM incubated for 5 days followed by proteinase K digestion by Western blot method relative to control; how it was run: as §2
Mus musculus [6] = species on record: Mus musculus; experiment: Antiprion activity against mouse prion protein RML infected mouse ScN2a cells assessed as proteinase K-resistant PrPSc level at 10 uM incubated for 5 days followed by proteinase K digestion by Western blot method relative to control; how it was run: as §2
N2a = experiment: Effect on cellular prion protein level in mouse N2A cells up to 10 uM incubated for 5 days by Western blot method; format: functional, cell-based
How it was run: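 Non-infected N2a cells were treated at 0.1, 1 and 10 μM for 5 days. Lysates (50 µg protein, no PK digestion) were immunoblotted with anti-PrP Fab W226. PrPC was normalized to actin, with untreated controls set to 100%. Done in triplicate.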

[7] = Cytotoxicity against mouse ScN2a cells assessed as growth inhibition at 1 uM after 5 days by MTT assay relative to control; format: cell-based; settings: read-out: GI; how it was run: as §1
[8] = Antiprion activity against mouse prion protein RML infected mouse ScGT1 cells assessed as reduction in proteinase K-resistant PrPSc level incubated for 7 days followed by proteinase K digestion by ELISA; settings: ScGT1, 168 h
Mus musculus [9] = species on record: Mus musculus; experiment: Binding affinity to PrPSc aggregates in mouse prion protein RML infected mouse ScN2a cells incubated for 8 mins followed by proteinase K digestion using FITC filter by fluorescence confocal microscopic method
How it was run: (§3)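 N2a or ScN2a cells were grown on coverslips for 24 h, then fixed and permeabilized (4% formaldehyde/0.1% Triton X-100, 1 h, RT) and denatured with 6 M GdnHCl for 10 min. Where PK was used: 20 µg/mL for 15 min at 37 °C, stopped with PMSF. After NGS blocking, cells were stained with compound at 0.025% in 80% EtOH for 8 min at RT. Imaging was by confocal microscopy with a FITC filter.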

Mus musculus [10] = species on record: Mus musculus; experiment: Binding affinity to proteinase K sensitive cellular prion protein in mouse N2A cells incubated for 8 mins by fluorescence confocal microscopic method; format: cell-based; how it was run: as §3
[11] = Antiprion activity against mouse prion protein RML infected mouse ScN2a cells assessed as reduction in proteinase K-resistant PrPSc level incubated for 5 days followed by proteinase K digestion by Western blot method; settings: 120 h; how it was run: as §2

Compound	viability at 120 h, 0.1 µM [1]	viability at 120 h, 1 µM [2]	viability at 120 h, 10 µM [3]	Activity (Mus musculus [4])	Activity (Mus musculus [5])	Activity (Mus musculus [6])	Activity (N2a)	EC50 ([11]; read-out: EC50)	EC50 ([11]; read-out: pEC50 (converted))	other results
C1=CC2=NC(N/N=C/c3ccnc4ccccc34)=C3NC=CN3C2C=C1 (stereo unspecified)	94.4%	98.5%	83.2%	178%	131%	30%	inactive	–	–	–
COc1ccc2c(C)cc(N/N=C/c3ccnc4ccccc34)nc2c1	93.9%	84.8%	83.8%	88%	77%	13%	inactive	–	–	–
c1ccc2c(NCCCCCCCCNc3c4c(nc5ccccc35)CCCC4)c3c(nc2c1)CCCC3	–	0.7%	–	–	–	–	–	–	–	inhibition at 120 h, 1 µM [7]: > 20%
COC(=O)C1=CC2=NC(N/N=C/c3ccnc4ccccc34)=C3CC=CN3C2C=C1 (stereo unspecified)	72.6%	89.3%	67.1%	104%	131%	30%	inactive	–	–	–
CN(CCCCNc1c2c(nc3ccccc13)CCCC2)CCCNc1c2c(nc3ccccc13)CCCC2	–	76.9%	–	–	–	–	–	–	–	inhibition at 120 h, 1 µM [7]: > 20%
COC1=CC2=NC(N/N=C/c3ccnc4ccccc34)=C3CC=CN3C2C=C1 (stereo unspecified)	107%	96.3%	83.3%	76%	35%	9%	inactive	–	–	IC50 [8]: 1600 nM; Activity (Mus musculus [9]): Active; Activity (Mus musculus [10]): inactive
C(=C\c1cccs1)/NNc1nc2ccccc2n2cccc12	78.9%	81.9%	80.7%	88%	79%	72%	inactive	–	–	–
Cc1ccc2c(c1)sc(-c1ccc(N(C)C)cc1)[n+]2C	–	–	–	–	–	–	–	–	–	Activity (Mus musculus [9]): Active
COC(=O)C1=CC2=NC(N/N=C/c3ccc4ccccc4n3)=C3CC=CN3C2C=C1 (stereo unspecified)	92.6%	88.2%	45.4%	–	–	–	–	–	–	inhibition at 120 h, 1 µM [7]: > 20%
FC1=CC2=NC(N/N=C/c3ccnc4ccccc34)=C3NC=CN3C2C=C1 (stereo unspecified)	87.7%	92.6%	72.9%	76%	34%	31%	inactive	–	–	–
C1=CC2=NC(N/N=C/c3ccnc4ccccc34)=C3CC=CN3C2C=C1 (stereo unspecified)	92.3%	88.3%	87%	90%	78%	27%	inactive	–	–	–
C1=CC2C(=NC(N/N=C/c3ccnc4ccccc34)=C3CC=CN32)N=C1 (stereo unspecified)	104%	98.6%	75.6%	128%	144%	83%	inactive	–	–	–
CC1=CC2=NC(N/N=C/c3ccnc4ccccc34)=C3CC=CN3C2C=C1C (stereo unspecified)	96.7%	98.6%	86.5%	137%	100%	29%	inactive	–	–	–
CN(C)c1cccc(Nc2nc(-c3ccc(-c4ccccc4)cc3)cs2)n1	–	–	–	–	–	–	–	699 nM	692 nM	–
Cc1cccc(Nc2nc(-c3ccc(-c4ccc(OC(C)C)nc4)cc3)cs2)n1	–	–	–	–	–	–	–	5860 nM	5890 nM	–
CN1CCN(c2cc(-c3ccc(-c4csc(NC(=O)C5CC5)n4)cc3)ccn2)CC1	–	–	–	–	–	–	–	682 nM	676 nM	–

Compound	viability at 120 h, 0.1 µM [1]	viability at 120 h, 1 µM [2]	viability at 120 h, 10 µM [3]	Activity (Mus musculus [4])	Activity (Mus musculus [5])	Activity (Mus musculus [6])	Activity (N2a)	EC50 ([11]; read-out: EC50)	EC50 ([11]; read-out: pEC50 (converted))	other results
C(=C\c1ccco1)/NNc1nc2ccccc2n2cccc12	96.8%	88.5%	71.4%	105%	86%	35%	inactive	–	–	–
COCCOc1ccc(-c2ccc(-c3csc(Nc4cccc(C)n4)n3)cc2)cn1	–	–	–	–	–	–	–	137 nM	138 nM	–
Cc1cc(-c2ccc(-c3csc(Nc4cccc(C)n4)n3)cc2)ccn1	–	–	–	–	–	–	–	400 nM	398 nM	–
Cc1cccc(Nc2nc(-c3ccc(-c4ccnn4C)cc3)cs2)n1	–	–	–	–	–	–	–	89 nM	89.1 nM	–
COc1ccc(-c2csc(Nc3ccccc3)n2)cc1OC	–	–	–	–	–	–	–	8200 nM	8130 nM	–
CC(=O)Nc1nc(-c2ccc(-c3ccccc3)cc2)cs1	–	–	–	–	–	–	–	119 nM	120 nM	–
Cc1cccc(Nc2nc(-c3ccc(-c4ccnc(OC(C)C)c4)cc3)cs2)n1	–	–	–	–	–	–	–	2840 nM	2820 nM	–
c1ccc2oc(-c3csc(Nc4ccc(-c5cnco5)cc4)n3)cc2c1	–	–	–	–	–	–	–	228 nM	229 nM	–
Cc1cccc(Nc2nc(-c3ccc(-c4ccncc4)cc3)cs2)n1	–	–	–	–	–	–	–	87 nM	87.1 nM	–
Cc1cccc(Nc2nc(-c3ccc(-c4ccc(N5CCN(C)CC5)nc4)cc3)cs2)n1	–	–	–	–	–	–	–	96 nM	95.5 nM	–
CN1CCN(c2ccc(-c3ccc(-c4csc(NC(=O)C5CC5)n4)cc3)cn2)CC1	–	–	–	–	–	–	–	70 nM	70.8 nM	–
COc1ccc(-c2csc(Nc3ccc(C)cn3)n2)c(OC)c1	–	–	–	–	–	–	–	3130 nM	3160 nM	–
COc1ccc(-c2csc(Nc3ncccc3C)n2)cc1OC	–	–	–	–	–	–	–	7290 nM	7240 nM	–
C1=CC2=NC(N/N=C/c3ccc4ccccc4n3)=C3CC=CN3C2C=C1 (stereo unspecified)	87.6%	94.8%	90.9%	54%	47%	34%	inactive	–	–	–
COc1ccc(-c2csc(NC(=O)c3ccc4ccccc4n3)n2)cc1OC	–	–	–	–	–	–	–	8180 nM	8130 nM	–
